Laboratory results published in article PMC7901021 (ACS chemical biology, 2021).
Values belong to the compound of their own block, whether it stands above or below them.

Experiments:
MONOMAC6 and NB4 cells = details: cited from earlier work
FTO [1] = target: T1, FTO (Homo sapiens, UniProt Q9C0B1); details: read-out: reported IC50 against FTO; cited from earlier work
ALKBH5 [2] = target: T2, ALKBH5 (Homo sapiens, UniProt Q6P6C2); details: cited from earlier work
[3] = precipitation in assay buffer; format: physicochemical; details: dose response could not be determined
FTO [4] = target: T1, FTO; assay: m6A7-Broccoli fluorescence enzymatic inhibition assay; format: biochemical; details: for preference for FTO over ALKBH5: FTO vs ALKBH5 IC50
FTO [5] = target: T1, FTO; assay: steady-state inhibition kinetics; format: biochemical; details: vmax independent of inhibitor concentration; substrate 0-10 μM
[6] = tested on: TS576 patient-derived GSC neurospheres; assay: neurosphere formation assay; format: cell-based, human; details: 2 days
[7] = tested on: GSC-23 patient-derived GSC neurospheres; assay: neurosphere formation assay; format: cell-based, human; details: GSC-23, 20 μM, 2 days
Summary of the method: (§1)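 Neurospheres of patient-derived glioblastoma stem cell lines, with normal human neural stem cells run alongside, were exposed to 20 μM test compound for 2 days. Wells were imaged by bright field, and neurosphere size was quantified by image analysis from more than 50 neurospheres per group. Groups were compared by Student's t test.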

[8] = tested on: GBM-6 patient-derived GSC neurospheres; assay: neurosphere formation assay; format: cell-based, human; details: GBM-6, 20 μM, 2 days
Summary of the method: as §1

[9] = tested on: healthy human neural stem cells (hNSCs) neurospheres; assay: neurosphere formation assay; format: cell-based; details: 20 μM
Summary of the method: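 Normal human neural stem cells were grown as neurospheres and treated with the test compound at 20 μM for 2 days. Neurospheres were imaged by bright field and sized by ImageJ, with more than 50 neurospheres per group. Comparisons by Student's t test.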

[10] = tested on: m6A mRNA levels in TS576 cells; assay: m6A dot blot assay of purified mRNA; format: cell-based, human; details: 30 μM, does not distinguish m6A and m6Am
Summary of the method: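 TS576 patient-derived GSCs were treated with the test compound or DMSO, and mRNA was purified from them. m6A in the mRNA was assessed by dot blot. shControl versus shFTO knockdown in TS576 served as the reference for m6A change.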

[11] = tested on: m6A and m6Am levels in GSCs; assay: quantification of m6A and m6Am by HPLC-MS/MS/MS; format: cell-based, human
ALKBH5 [12] = target: T2, ALKBH5; assay: m6A7-Broccoli fluorescence enzymatic inhibition assay; format: biochemical; details: for selectivity between FTO and ALKBH5 (in words): comparison of IC50 toward both demethylases
[13] = tested on: orthotopically transplanted GSC tumors; details: cited from earlier work

T2 sequence (Q6P6C2 whole entry): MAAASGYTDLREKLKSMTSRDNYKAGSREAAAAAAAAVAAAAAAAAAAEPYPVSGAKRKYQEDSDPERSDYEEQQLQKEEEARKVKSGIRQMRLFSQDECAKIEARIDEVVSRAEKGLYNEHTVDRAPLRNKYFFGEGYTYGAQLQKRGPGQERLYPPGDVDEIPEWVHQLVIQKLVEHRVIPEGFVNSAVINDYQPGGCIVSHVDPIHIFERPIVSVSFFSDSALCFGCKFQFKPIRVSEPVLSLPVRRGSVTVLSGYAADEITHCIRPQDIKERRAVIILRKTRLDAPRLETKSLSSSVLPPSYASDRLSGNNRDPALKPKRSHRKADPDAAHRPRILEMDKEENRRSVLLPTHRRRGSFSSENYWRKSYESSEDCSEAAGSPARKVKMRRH
T1 sequence (Q9C0B1 whole entry): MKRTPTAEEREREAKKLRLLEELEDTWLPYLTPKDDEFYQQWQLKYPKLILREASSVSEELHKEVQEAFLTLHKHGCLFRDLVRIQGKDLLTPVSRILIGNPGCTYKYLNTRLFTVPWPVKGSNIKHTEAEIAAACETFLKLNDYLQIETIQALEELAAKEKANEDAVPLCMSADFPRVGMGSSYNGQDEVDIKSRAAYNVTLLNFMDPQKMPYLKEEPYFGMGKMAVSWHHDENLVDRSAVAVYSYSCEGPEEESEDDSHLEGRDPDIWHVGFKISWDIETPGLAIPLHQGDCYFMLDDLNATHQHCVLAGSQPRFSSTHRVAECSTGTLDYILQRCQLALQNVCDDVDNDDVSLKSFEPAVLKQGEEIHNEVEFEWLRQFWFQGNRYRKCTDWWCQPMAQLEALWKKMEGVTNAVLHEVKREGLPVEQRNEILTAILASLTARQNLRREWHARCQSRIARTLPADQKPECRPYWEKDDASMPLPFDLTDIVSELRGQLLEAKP

Structure (SMILES): Cc1noc(C)c1-c1cc(Cl)c(Nc2ccccc2C(=O)O)c(Cl)c1 [FB23]
cellular uptake (MONOMAC6 and NB4 cells): poor cellular uptake

Structure (SMILES): Cc1noc(C)c1-c1cc(Cl)c(Nc2ccccc2C(=O)NO)c(Cl)c1 [FB23–2]
IC50 (FTO [1]): 2.6 µM
inhibition of FTO at 50 μM (stated as selectivity against ALKBH5) (ALKBH5 [2]): little to no inhibition
cellular concentration relative to FB23 (MONOMAC6 and NB4 cells; MONOMAC6 and NB4 cells): 3−10 ×

Structure (SMILES): COc1ncc(-c2cccc(OCc3ccccc3)c2)cn1 [FTO-03]
precipitation in assay buffer [3]: significant precipitation

Structure (SMILES): COc1ncc(-c2ccc3nc(N)sc3c2)cn1 [FTO-04]
potency toward FTO relative to MA (FTO [4]; ratio of IC50 to MA (12.5 μM)): approximately 4 ×
mechanism of inhibition (FTO [5]): competitive mechanism of inhibition
size of neurospheres ([6]; TS576, 20 μM): significantly decrease the size of neurospheres
size of neurospheres vs vehicle control ([6]; TS576, 30 μM): significant reduction in size of the neurospheres
size of neurospheres [7]: significantly decrease the size of neurospheres
size of neurospheres [8]: significantly decrease the size of neurospheres
size of neurospheres [9]: no alteration in neurosphere size
m6A mRNA levels relative to DMSO control (dot blot) [10]: increased
increase in m6A levels relative to DMSO control [11]: ~ 1.4 ×
increase in m6Am levels relative to DMSO control [11]: ~ 3.2 ×

Structure (SMILES): Cc1ccc2cc(-c3cncnc3)ccc2n1 [FTO-07]
inhibition of ALKBH5 at the highest concentration measured (ALKBH5 [12]): no measurable inhibition

Structure (SMILES): COc1ccc2cc(-c3cnc(OC)nc3)ccc2c1 [FTO-08]
selectivity between FTO and ALKBH5 (in words) (ALKBH5 [12]): equivalent inhibitors toward both demethylases

Structure (SMILES): Nc1ncc(-c2cccc(Nc3ccccc3)c2)cn1 [FTO-09]
potency toward ALKBH5 over FTO (ALKBH5 [12]; ALKBH5 vs FTO IC50): ~10 times
selectivity between FTO and ALKBH5 (in words) (ALKBH5 [12]): distinct preference toward ALKBH5 over FTO

Structure (SMILES): Nc1ncc(-c2ccc3cc(O)ccc3c2)cn1 [FTO-10]
selectivity between FTO and ALKBH5 (in words) (ALKBH5 [12]): equivalent inhibitors toward both demethylases

Structure (SMILES): COc1ncc(-c2ccc3nc(C)ccc3c2)cn1 [FTO-11]
selectivity between FTO and ALKBH5 (in words) (ALKBH5 [12]): equivalent inhibitors toward both demethylases

Structure (SMILES): Nc1ncc(-c2cccc(OCc3ccccc3)c2)cn1 [FTO-13]
selectivity between FTO and ALKBH5 (in words) (ALKBH5 [12]): distinct preference toward ALKBH5 over FTO

Structure (SMILES): COCCNc1ncc(-c2ccc3nc(C)ccc3c2)cn1 [FTO-19]
selectivity between FTO and ALKBH5 (in words) (ALKBH5 [12]): equivalent inhibitors toward both demethylases

Structure (SMILES): Cc1ccc(Cl)c(Nc2ccccc2C(=O)O)c1Cl [MA, meclofenamic acid]
inhibition of FTO at 50 μM (stated as selectivity against ALKBH5) (ALKBH5 [2]): little to no inhibition
lifespan ([13]; intracranial GSC xenograft mice): prolong lifespan
tumor progression in vivo ([13]; orthotopically transplanted GSC tumors): prevented tumor progression in vivo

Results, then the compound that gave them:

preference for FTO over ALKBH5 (FTO [4]): ≥ 5 fold
IC50 (ALKBH5 [12]): > 40 µM
inhibition of ALKBH5 at the highest concentration measured (ALKBH5 [12]): no measurable inhibition
Structure (SMILES): COc1ccc2cc(-c3cncnc3)ccc2c1 [FTO-05]

preference for FTO over ALKBH5 (FTO [4]): ≥ 5 fold
Structure (SMILES): COc1ncc(-c2ccc(CO)c(OC)c2)cn1 [FTO-06]

preference for FTO over ALKBH5 (FTO [4]): ≥ 5 fold
IC50 (ALKBH5 [12]): > 40 µM
inhibition of ALKBH5 at the highest concentration measured (ALKBH5 [12]): no measurable inhibition
Structure (SMILES): COc1ccc2cc(-c3cnc(N)nc3)ccc2c1 [FTO-12]

precipitation in assay buffer [3]: significant precipitation
Structure (SMILES): COCCNc1ncc(-c2ccc3cc(OC)ccc3c2)cn1 [FTO-15]

inhibition of ALKBH5 at the highest concentration measured (ALKBH5 [12]): no measurable inhibition
Structure (SMILES): COCCNc1ncc(-c2ccc(OCc3ccccc3)cc2)cn1 [FTO-18]

preference for FTO over ALKBH5 (FTO [4]): ≥ 5 fold
Structure (SMILES): COCCNc1ncc(-c2ccc(CO)c(OC)c2)cn1 [FTO-20]
